In ChEMBL document CHEMBL4196091 (Eur J Med Chem, 2018) one finds Activity and IC50 data, which are given here for two compounds.

Usually pIC50 stands for the IC50 on a negative log10 scale, so that one unit is a factor of ten.

Molecules are shown by their SMILES. pIC50: −log10 of the molar value. The source made the active and inactive calls. No cut-off for these calls is given here. Bounds are passed on as bounds.

For assay [1], the system named is HT-29. The experiment in a line: Inhibition of VEGF protein secretion in human HT-29 cells assessed as VEGF protein level at 9 nM after 48 hrs by ELISA (reference value: 100%). Format: functional. On the set-up: scale not given: the % may be the effect or the level left. For orientation: In an ELISA, binding on a coated surface is turned into a signal by an enzyme label.

Another assay concerns HEK293. The experiment in a line: Antiproliferative activity against HEK293 cells after 2 days by MTT assay. It counts as ADME, cell-based. To be noted: Homo sapiens, HEK293, 48 h. For orientation: Formazan colour is commonly taken as a measure of viable cells.
The subject of assay [2] is HT-29. In words: Downregulation of hTERT gene expression in human HT-29 cells assessed as hTERT mRNA level at 9 nM after 48 hrs by RT-PCR method (reference value: 100%). It counts as functional. Put shortly: (§1)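 HT-29 cells were taken at 70–80% confluence and seeded at 1.5 x 10^5 per well. After 24 h they were exposed to compound for 48 h. Total RNA was isolated and TaqMan RT-qPCR run for VEGF-A, c-MYC and hTERT, normalized to β-actin. Expression is given as percent of DMSO control, with at least three measurements and one-sample t-tests.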

In assay [3] the test system is HT-29. In words: Downregulation of VEGF gene expression in human HT-29 cells assessed as VEGF mRNA level at 9 nM after 48 hrs by RT-PCR method (reference value: 100%). It counts as functional. In a few lines:
as §1

The test system of assay [4] is A549. The experiment in a line: Cell cycle arrest in human A549 cells assessed as accumulation at sub-G0 phase at 20 nM after 24 hrs by propidium iodide staining based flow cytometry (reference value: 2 +/- 1%). It counts as functional. Put shortly:
(§2)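 A549 cells maintained in DMEM (1 g/L glucose, 2 mM glutamine, penicillin/streptomycin/amphotericin B, 10% FBS) and treated for 24 h. Cells were then fixed, RNase-treated and stained with propidium iodide. DNA content was measured by flow cytometry to give cell-cycle phase distribution, including a sub-G1 peak. Data are means (±SD) of two experiments.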

The subject of another assay is MCF7. In words: Antiproliferative activity against human MCF7 cells after 2 days by MTT assay. Format: functional, cell-based. Conditions: MCF7, 48 h.
For assay [5], the system named is HT-29. In words: Downregulation of c-Myc gene expression in human HT-29 cells assessed as c-Myc mRNA level at 9 nM after 48 hrs by RT-PCR method (reference value: 100%). It counts as functional. In a few lines: as §1
The subject of assay [6] is A549. The experiment in a line: Antiproliferative activity against human A549 cells after 2 days by MTT assay. Format: functional, cell-based. Conditions: A549, 48 h.
The subject of assay [7] is A549. The experiment in a line: Cell cycle arrest in human A549 cells assessed as accumulation at G2/M phase at 20 nM after 24 hrs by propidium iodide staining based flow cytometry (reference value: 11 +/- 4%). It counts as functional. Put shortly: as §2
Assay [8] deals with A549. In words: Cell cycle arrest in human A549 cells assessed as accumulation at S phase at 20 nM after 24 hrs by propidium iodide staining based flow cytometry (reference value: 15 +/- 6%). Format: functional. In a few lines:
as §2

Assay [9] concerns HT-29. The experiment in a line: Antiproliferative activity against human HT-29 cells after 2 days by MTT assay. Format: functional, cell-based. Conditions: HT-29, 48 h.
Assay [10] deals with A549. In words: Cell cycle arrest in human A549 cells assessed as accumulation at G2/M phase at 3 nM after 24 hrs by propidium iodide staining based flow cytometry. Format: functional. In a few lines: as §2
For orientation: In flow cytometry, cells or beads pass a laser one at a time.

For assay [11], the system named is A549. The experiment in a line: Cell cycle arrest in human A549 cells assessed as accumulation at G0/G1 phase at 20 nM after 24 hrs by propidium iodide staining based flow cytometry (reference value: 73 +/- 3%). Format: functional. Put shortly: as §2
In assay [12] the test system is HT-29. The experiment in a line: Downregulation of VEGF gene expression in human HT-29 cells assessed as VEGF mRNA level at 0.5 nM after 48 hrs by RT-PCR method (reference value: 100%). It counts as functional. Put shortly:
as §1

The subject of assay [13] is HT-29. In words: Downregulation of hTERT gene expression in human HT-29 cells assessed as hTERT mRNA level at 0.5 nM after 48 hrs by RT-PCR method (reference value: 100%). Format: functional. Put shortly:
as §1

The test system of assay [14] is HT-29. In words: Inhibition of VEGF protein secretion in human HT-29 cells assessed as VEGF protein level at 0.5 nM after 48 hrs by ELISA (reference value: 100%). Format: functional. On the set-up: scale not given: the % may be the effect or the level left.
In assay [15] the test system is HT-29. In words: Downregulation of c-Myc gene expression in human HT-29 cells assessed as c-Myc mRNA level at 0.5 nM after 48 hrs by RT-PCR method (reference value: 100%). It counts as functional. In a few lines: as §1

As to `COc1cc2c(c(OC)c1OC)-c1ccc(OC)c(=O)cc1[C@@H](NC(=O)c1ccc(Br)cc1)CC2`, the Activity in the assay with HT-29 [1] is listed as 62%; in the assay on HT-29 [2], >100%; in the assay on HT-29 [3], 37%; in the assay with A549 [4] it was 4%; in the assay on HT-29 [5] it was 41%; with A549 [7], 56%. In addition, the Activity with A549 [8] is listed as 16%; with A549 [11], 25%. The pIC50 in the assay on HEK293 is 8.11; in the assay with MCF7, 8.05; in the assay on A549 [6], 8.38; in the assay with HT-29 [9] it was 7.94. Moreover, in the assay on A549 [10], the outcome was Active.

In the case of `COc1cc2c(c(OC)c1OC)-c1ccc(OC)c(=O)cc1[C@@H](NC(=O)c1cccc(Br)c1)CC2`, the pIC50 in the assay on HEK293 was 8.96; in the assay on MCF7 it was 9.44; with A549 [6], 7.85; in the assay on HT-29 [9], 9.25. The Activity is given as 61% in the assay with HT-29 [12]; 91% in the assay with HT-29 [13]; 4% in the assay with A549 [4]; 79% with HT-29 [14]; 51% in the assay on A549 [7]; 16% with A549 [8]. Also, the Activity came out at 34% with HT-29 [15] and 29% with A549 [11]. For the same compound, the result with A549 [10] was Active.
